Data: article PMC9890135 (Molecular Cancer Therapeutics, 2022)

Legend:
NCI-H441 tumors = experiment: NCI-H441 xenograft tumor growth; format: in vivo, mice; details: 21 days, oral
How it was run: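 Human tumour cells inoculated into the rear flank. Mice randomised at mean volumes of ~200 mm3 (Hs 746T), ~120 mm3 (MDA-MB-231), ~100 mm3 (NCI-H441) or ~90 mm3 (SNU-5). Oral gavage once daily with test compound or vehicle. Tumour volume and body weight measured at least twice weekly. […], using mean volumes at extraction and dosing start.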

[1] = Plasma protein binding, rapid equilibrium dialysis; format: in vitro ADME; details: mouse
How it was run: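 Rapid equilibrium dialysis against PBS at 10 μmol/L test compound, 16 h incubation, in triplicate.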

VEGFR2 = VEGFR2 (Mus musculus, UniProt P35918); format: in vivo, mice; details: lung
How it was run: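 Hs 746T tumour-bearing mice received single oral doses (30 or 100 mg/kg; n = 5 pooled) or vehicle (n = 6 pooled). Then hVEGF (10 μg i.v.) 3.5 h later, 30 min before sacrifice. Lung homogenate immunoprecipitated overnight with anti-VEGFR2 on Protein A magnetic beads; Western for phospho- and total VEGFR2, infrared imaging. 100 mg/kg group also sampled every 12 h to 48 h.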

TYRO3 = target: T1, TYRO3 (Homo sapiens, UniProt Q06418); experiment: Inhibition of receptor phosphorylation, ELISA, TYRO3-transfected 293A cells; format: cell-based
T1 sequence (Q06418 41-890): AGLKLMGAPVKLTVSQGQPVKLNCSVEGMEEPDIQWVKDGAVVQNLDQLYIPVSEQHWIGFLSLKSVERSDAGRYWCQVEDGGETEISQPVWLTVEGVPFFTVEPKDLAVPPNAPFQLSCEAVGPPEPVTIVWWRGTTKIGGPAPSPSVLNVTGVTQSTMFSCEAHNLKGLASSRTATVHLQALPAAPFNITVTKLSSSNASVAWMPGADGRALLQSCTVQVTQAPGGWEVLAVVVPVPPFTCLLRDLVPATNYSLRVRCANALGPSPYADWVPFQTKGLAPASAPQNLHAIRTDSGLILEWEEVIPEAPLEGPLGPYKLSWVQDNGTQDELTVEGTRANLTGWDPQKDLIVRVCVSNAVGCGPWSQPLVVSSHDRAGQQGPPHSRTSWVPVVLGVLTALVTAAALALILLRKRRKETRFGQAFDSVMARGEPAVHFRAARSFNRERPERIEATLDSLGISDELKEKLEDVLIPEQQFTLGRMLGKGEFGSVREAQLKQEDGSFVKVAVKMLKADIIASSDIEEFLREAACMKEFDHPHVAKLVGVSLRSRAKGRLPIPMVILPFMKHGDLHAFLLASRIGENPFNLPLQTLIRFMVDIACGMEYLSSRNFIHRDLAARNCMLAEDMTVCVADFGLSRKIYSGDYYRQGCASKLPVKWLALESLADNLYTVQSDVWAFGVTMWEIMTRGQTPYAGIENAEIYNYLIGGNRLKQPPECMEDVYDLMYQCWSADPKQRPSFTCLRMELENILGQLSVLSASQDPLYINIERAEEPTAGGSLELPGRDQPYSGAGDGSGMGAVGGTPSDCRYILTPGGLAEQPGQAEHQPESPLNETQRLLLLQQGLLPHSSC
How it was run: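 293A cells transfected with TYRO3 were serum-starved 3–24 h, then incubated 1 h in serum-free medium with serially diluted test compound. Receptor phosphorylation quantified by ELISA to derive IC50.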

[2] = rats; cited from earlier work

VEGFR2, sequence (P35918 20-1345): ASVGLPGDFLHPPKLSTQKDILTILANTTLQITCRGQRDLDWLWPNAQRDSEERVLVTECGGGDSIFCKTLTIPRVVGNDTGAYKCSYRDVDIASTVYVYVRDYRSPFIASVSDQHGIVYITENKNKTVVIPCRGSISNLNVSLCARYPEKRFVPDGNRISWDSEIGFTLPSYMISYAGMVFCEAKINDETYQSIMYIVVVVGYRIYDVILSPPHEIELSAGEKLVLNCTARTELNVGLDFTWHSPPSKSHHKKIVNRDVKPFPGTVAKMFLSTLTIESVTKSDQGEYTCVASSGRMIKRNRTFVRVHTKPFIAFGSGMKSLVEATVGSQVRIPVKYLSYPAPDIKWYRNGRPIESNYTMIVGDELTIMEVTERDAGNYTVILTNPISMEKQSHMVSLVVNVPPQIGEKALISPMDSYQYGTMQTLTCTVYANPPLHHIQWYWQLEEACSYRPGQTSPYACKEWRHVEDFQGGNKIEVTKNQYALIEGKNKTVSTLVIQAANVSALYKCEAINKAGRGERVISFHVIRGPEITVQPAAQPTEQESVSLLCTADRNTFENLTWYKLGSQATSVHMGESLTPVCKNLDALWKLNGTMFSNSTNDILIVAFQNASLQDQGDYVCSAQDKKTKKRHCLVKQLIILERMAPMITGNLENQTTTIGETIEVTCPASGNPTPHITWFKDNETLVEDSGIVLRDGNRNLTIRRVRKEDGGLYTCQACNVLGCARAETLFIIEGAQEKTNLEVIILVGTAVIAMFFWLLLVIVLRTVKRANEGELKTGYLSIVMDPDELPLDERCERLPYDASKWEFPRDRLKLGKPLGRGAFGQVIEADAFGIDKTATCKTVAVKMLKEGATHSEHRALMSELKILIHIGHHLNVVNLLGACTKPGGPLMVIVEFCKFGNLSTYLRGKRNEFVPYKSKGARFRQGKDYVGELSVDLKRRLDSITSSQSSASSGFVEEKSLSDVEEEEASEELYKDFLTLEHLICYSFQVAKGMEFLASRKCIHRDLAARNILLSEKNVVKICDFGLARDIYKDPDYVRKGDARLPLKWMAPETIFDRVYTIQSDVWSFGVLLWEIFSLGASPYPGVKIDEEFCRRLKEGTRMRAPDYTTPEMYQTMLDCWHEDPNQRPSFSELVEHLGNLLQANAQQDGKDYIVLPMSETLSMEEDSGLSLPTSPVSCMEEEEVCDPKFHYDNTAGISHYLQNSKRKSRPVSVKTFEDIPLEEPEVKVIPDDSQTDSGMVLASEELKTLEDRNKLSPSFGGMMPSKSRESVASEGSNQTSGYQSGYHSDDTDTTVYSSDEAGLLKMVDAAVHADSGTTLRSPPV

## CNC(=O)c1cc2c(Oc3ccc(NC(=O)C4(C(=O)Nc5ccc(F)cc5)CC4)cc3)ccnc2cc1OC [XL092]
NCI-H441 tumors; 1 mg/kg/day
  Tumor growth inhibition: 68.3%
NCI-H441 tumors; 3 mg/kg/day
  Tumor regression (%): 5.6%
NCI-H441 tumors; 10 mg/kg/day
  Tumor regression (%): 67.7%
NCI-H441 tumors; 30 mg/kg/day
  Tumor regression (%): 72.1%
NCI-H441 tumors; 60 mg/kg/day
  Tumor regression (%): 86.1%
[1]
  fraction unbound at 16 h, 10 μmol/L: 0.003
VEGFR2; Hs 746T model, single dose of 100 mg/kg
  duration of inhibition of VEGFR2 phosphorylation: approximately 24 hours
VEGFR2; Hs 746T tumor-bearing mice, 30 mg/kg single bolus, 4 hours after treatment
  pVEGFR2 Inhibition, %: complete abolishment
TYRO3
  IC50: 306 ± 1.37 nM
[2]
  half-life: approximately 7 hours
